What was measured:
L1210 [1] = assay: In vitro antiproliferative activity against L1210 cell line, activity expressed as growth inhibition; assay type: functional; settings: Mus musculus
In short: (§1)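 MTT proliferation assay. Adherent cells trypsinized and seeded at densities keeping controls in exponential growth. Drug exposure for four doubling times, at most 7 days. MTT (5 mg/mL stock) added for 4 h at 37 °C, formazan dissolved in DMSO, OD read at 540 nm. % growth from treated/control OD, tri- or hexaplicates averaged against log concentration. GI50 from linear regression on the linear zone.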

L1210 [2] = assay: Compound was tested for percentage of L1210 cells accumulated in the G2 + M + 8N phase of the cell cycle at 50 uM; assay type: functional, Mus musculus
In short: (§2)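 Flow cytometry of L1210 cells (2.5×10^5/mL) exposed to drug for 21 h (about two doubling times). Cells fixed in 70% ethanol, washed twice in PBS, then 30 min in PBS with 100 µg/mL RNAse and 25 µg/mL propidium iodide. 10 000 cells counted per sample. Reported as % of cells in G2 + M + 8N.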

Mus musculus [3] = assay: In vivo anticancer activity against an ip P388 murine model after intraperitoneal administration of 200 mg/kg compound; assay type: functional
In short: (§3)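 Female B6D2F1 mice, 4–6 weeks old, 20–22 g, inoculated ip with 10^6 P388 leukemia cells. Single ip or iv injection on day 1 at the listed dose (range 25–400 mg/kg). BCNU run as internal reference. Median survival of treated versus control mice gives T/C (%). Activity threshold set at T/C 125%.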

Mus musculus [4] = assay: In vivo anticancer activity against an ip P388 murine model after intraperitoneal administration of 100 mg/kg compound; assay type: functional; in short: as §3
Mus musculus [5] = assay: In vivo anticancer activity against an ip P388 murine model after intravenous administration of 25 mg/kg compound; assay type: functional; in short: as §3
Mus musculus [6] = assay: In vivo anticancer activity against an ip P388 murine model after intravenous administration of 50 mg/kg compound; assay type: functional; in short: as §3
Mus musculus [7] = assay: In vivo anticancer activity against an ip P388 murine model after intravenous administration of 400 mg/kg compound; assay type: functional; in short: as §3
Tubulin = Tubulin (Bos taurus, UniProt Q6B856+Q862L2+Q862F3); assay: Inhibitory concentration against calf tubulin polymerization; assay type: protein assay
In short: (§4)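 Calf brain tubulin purified by three assembly–disassembly cycles, about 2–3 mg/mL in 0.1 M MES, 0.5 mM MgCl2, 2 mM EGTA, 1 mM GTP, pH 6.6. Assembly followed continuously by turbidimetry at 37 °C. IC50 is the concentration halving the maximum assembly rate of drug-free tubulin. Deoxypodophyllotoxin measured the same day as reference.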

Mus musculus [8] = assay: In vivo anticancer activity against an ip P388 murine model after intraperitoneal administration of 25 mg/kg compound; assay type: functional; in short: as §3
Mus musculus [9] = assay: In vivo anticancer activity against an ip P388 murine model after intraperitoneal administration of 400 mg/kg compound; assay type: functional; in short: as §3
Mus musculus [10] = assay: In vivo anticancer activity against an ip P388 murine model after intraperitoneal administration of 50 mg/kg compound; assay type: functional; in short: as §3
Mus musculus [11] = assay: In vivo anticancer activity against an ip P388 murine model after intravenous administration of 200 mg/kg compound; assay type: functional; in short: as §3
Mus musculus [12] = assay: In vivo anticancer activity against an ip P388 murine model after intravenous administration of 100 mg/kg compound; assay type: functional; in short: as §3
KB = assay: In vitro antiproliferative activity against KBA1 cell line; assay type: functional, Mus musculus; settings: Homo sapiens; in short: as §1
[13] = Inhibitory concentration against calf microtubule polymerization; assay type: functional, Bos taurus; in short: as §4
LS174T = assay: In vitro antiproliferative activity against LS174T cell line; assay type: functional, Mus musculus; settings: Homo sapiens; in short: as §1
OVCAR-3 = assay: In vitro antiproliferative activity against OVCAR-3 cell line; assay type: functional, Mus musculus; settings: Homo sapiens; in short: as §1
A549 = assay: In vitro antiproliferative activity against A549 cell line; assay type: functional, Mus musculus; settings: Homo sapiens; in short: as §1
L1210 [14] = assay: In vitro antiproliferative activity against L1210 cell line; assay type: functional; settings: Mus musculus; in short: as §1
B16 = assay: In vitro antiproliferative activity against B16 cell line; assay type: functional; settings: Mus musculus; in short: as §1
L1210 [15] = assay: Compound was tested for percentage of L1210 cells accumulated in the G2 + M + 8N phase of the cell cycle at 0.5 uM; assay type: functional, Mus musculus; in short: as §2
A2780 = assay: In vitro antiproliferative activity against A2780 cell line; assay type: functional, Mus musculus; settings: Homo sapiens; in short: as §1
HT-29 = assay: In vitro antiproliferative activity against HT-29 cell line; assay type: functional, Mus musculus; settings: Homo sapiens; in short: as §1
DU-145 = assay: In vitro antiproliferative activity against DU145 cell line; assay type: functional, Mus musculus; settings: Homo sapiens; in short: as §1
P388 = assay: In vitro antiproliferative activity against P388 cell line; assay type: functional; settings: Mus musculus; in short: as §1
CCRF-CEM = assay: Cytotoxicity against human leukemia CCRF-CEM cell line; assay type: functional
NCI-H522 = assay: Cytotoxicity against human NSCL NCI-H522 cell line; assay type: functional
M14 [16] = assay: Cytotoxicity against human melanoma M-14 cell line from the NCI 60 tumoral cell line panel; assay type: functional
PC-3 = assay: Cytotoxicity against human prostate PC-3 cell line; assay type: functional
MDA-N = assay: Cytotoxicity against human breast MDA-N cell line; assay type: functional
SW-620 = assay: Cytotoxicity against human colon SW-620 cell line; assay type: functional
RXF 393 = assay: Cytotoxicity against human renal XF-393 cell line; assay type: functional
M14 [17] = assay: Cytotoxicity against human melanoma M-14 cell line; assay type: functional
Homo sapiens [18] = assay: Compound was evaluated for anticancer activity in the hollow fiber assay, activity expressed as ip score; assay type: functional
In short: (§5)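 Mouse hollow-fiber model: PVDF fibres holding 12 human tumour cell lines implanted ip and sc. Drug in 10% DMSO in saline/Tween-80, given ip once daily for four doses at each of two dose levels, triplicate. Fibres collected the day after the last dose for viable cell mass. Each ≥50% reduction versus vehicle controls scores 2, summed per site.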

Homo sapiens [19] = species: Homo sapiens; assay: Compound was evaluated for anticancer activity in the hollow fiber assay, activity expressed as total score; assay type: functional; in short: as §5
Homo sapiens [20] = assay: Compound was evaluated for anticancer activity in the hollow fiber assay, activity expressed as sc score; assay type: functional; in short: as §5

Compound: COc1ccc(-c2cccc3c2-n2cccc2C3=O)cc1OC
- GI50 (L1210 [1]): 72.2 µM

Compound: O=C1c2scc(-c3cccc(O)c3)c2-n2cccc21
- GI50 (L1210 [1]): 29 µM

Compound: COc1ccc(-c2csc3c2-n2cccc2C3=O)c(OC)c1OC
- GI50 (L1210 [1]): 36.4 µM

Compound: COc1ccccc1-c1csc2c1-n1cccc1C2=O
- GI50 (L1210 [1]): 18.9 µM
- Cells (L1210 [2]): 75%

Compound: O=C1c2scc(-c3ccc(O)c(O)c3)c2-n2cccc21
- T/C (Mus musculus [3]): 133%
- T/C (Mus musculus [4]): 134%
- GI50 (L1210 [1]): 0.28 µM
- T/C (Mus musculus [5]): 95%
- T/C (Mus musculus [6]): 101%
- T/C (Mus musculus [7]): 21%
- IC50 (Tubulin): 21 µM
- T/C (Mus musculus [8]): 111%
- T/C (Mus musculus [9]): 149%
- T/C (Mus musculus [10]): 118%
- T/C (Mus musculus [11]): 103%
- T/C (Mus musculus [12]): 105%

Compound: Oc1ccc(-c2csc3nc(O)c4cccn4c23)cc1O
- GI50 (L1210 [1]): 8.8 µM

Compound: O=C1c2cccc(-c3ccco3)c2-n2cccc21
- GI50 (L1210 [1]): 27.6 µM

Compound: O=C1c2scc(-c3ccc(O)c(O)c3O)c2-n2cccc21
- GI50 (L1210 [1]): 12 µM

Compound: COc1ccc(-c2csc3nc(O)c4cccn4c23)cc1OC
- GI50 (L1210 [1]): > 100 µM

Compound: COc1ccc(-c2coc3c2-n2cccc2C3=O)cc1OC
- GI50 (L1210 [1]): 24.2 µM

Compound: Cc1csc2c1-n1cccc1C2=O
- GI50 (L1210 [1]): > 100 µM

Compound: COc1ccc(-c2csc3c2-n2cccc2/C3=N/O)cc1
- GI50 (L1210 [1]): 34.3 µM

Compound: O=C1c2scc(-c3ccccc3O)c2-n2cccc21
- GI50 (L1210 [1]): 3.7 µM

Compound: COc1ccc(C2CC(=O)c3cccn32)cc1O (stereo unspecified)
- GI50 (L1210 [1]): 25 µM

Compound: COc1ccc(-c2csc3c2-n2cccc2C3=O)cc1O
- GI50 (KB): 0.015 µM
- T/C (Mus musculus [3]): 117%
- T/C (Mus musculus [4]): 121%
- IC50 [13]: 2.9 µM
- GI50 (LS174T): 0.887 µM
- GI50 (L1210 [1]): 0.015 µM
- GI50 (OVCAR-3): 0.031 µM
- T/C (Mus musculus [5]): 102%
- T/C (Mus musculus [6]): 104%
- T/C (Mus musculus [7]): 19%
- GI50 (A549): 0.045 µM
- IC50 (Tubulin): 2.9 µM
- GI50 (L1210 [14]): 0.015 µM
- T/C (Mus musculus [8]): 108%
- GI50 (B16): 0.023 µM
- T/C (Mus musculus [9]): 121%
- Cells (L1210 [15]): 86%
- GI50 (A2780): 0.04 µM
- GI50 (HT-29): 0.713 µM
- T/C (Mus musculus [10]): 116%
- GI50 (DU-145): 0.043 µM
- GI50 (P388): 0.021 µM
- T/C (Mus musculus [11]): 103%
- T/C (Mus musculus [12]): 102%

Compound: O=C1c2scc(-c3ccc(Cl)cc3)c2-n2cccc21
- GI50 (CCRF-CEM): 100 µM
- GI50 (NCI-H522): 3.16 µM
- GI50 (M14 [16]): 50.1 µM
- GI50 (PC-3): 100 µM
- GI50 (MDA-N): 7.94 µM
- GI50 (SW-620): 100 µM
- GI50 (RXF 393): 100 µM

Compound: COc1ccc(-c2csc3c2-n2cccc2/C3=N/OCCCN(C)C)cc1
- GI50 (L1210 [1]): 3.9 µM

Compound: CCCOc1ccc(-c2csc3c2-n2cccc2C3=O)cc1
- GI50 (L1210 [1]): 28.1 µM

Compound: CCOc1ccc(-c2csc3c2-n2cccc2C3=O)cc1
- GI50 (L1210 [1]): 0.43 µM

Compound: O=C1c2sccc2-n2cccc21
- GI50 (L1210 [1]): 85 µM

Compound: COc1ccc(-c2csc3c2-n2cccc2C3=O)cc1OC
- GI50 (L1210 [1]): 11.7 µM
- IC50 (Tubulin): 19 µM

Compound: O=C1c2scc(-c3ccccc3)c2-n2cccc21
- GI50 (CCRF-CEM): 20 µM
- GI50 (NCI-H522): 12.6 µM
- GI50 (PC-3): 12.6 µM
- GI50 (MDA-N): 15.8 µM
- GI50 (SW-620): 15.8 µM
- GI50 (RXF 393): 12.6 µM
- GI50 (M14 [17]): 20 µM

Compound: CC(C)Oc1ccc(-c2csc3c2-n2cccc2C3=O)cc1
- GI50 (L1210 [1]): 12.2 µM

Compound: COc1ccc(-c2csc3c2-n2cccc2C3=O)cc1OCc1ccccc1
- GI50 (L1210 [1]): 5.4 µM

Compound: O=C1c2scc(-c3ccc(F)cc3)c2-n2cccc21
- GI50 (CCRF-CEM): 31.6 µM
- GI50 (NCI-H522): 15.8 µM
- GI50 (PC-3): 31.6 µM
- GI50 (MDA-N): 7.94 µM
- GI50 (SW-620): 25.1 µM
- GI50 (RXF 393): 25.1 µM
- GI50 (M14 [17]): 31.6 µM

Compound: COc1cc(-c2csc3c2-n2cccc2C3=O)ccc1O
- GI50 (L1210 [1]): 8 µM

Compound: O=C1c2cccc(-c3cccs3)c2-n2cccc21
- GI50 (L1210 [1]): 71.9 µM

Compound: O=C1c2scc(-c3ccc4c(c3)OCO4)c2-n2cccc21
- GI50 (L1210 [1]): 4.2 µM

Compound: CCCCOc1ccc(-c2csc3c2-n2cccc2C3=O)cc1
- GI50 (L1210 [1]): 29.6 µM

Compound: COc1ccc(-c2c[nH]c3c2-n2cccc2C3=O)cc1OC
- GI50 (L1210 [1]): 11.8 µM

Compound: COc1ccc(-c2cc3c(s2)C(=O)c2cccn2-3)cc1
- GI50 (L1210 [1]): 9.4 µM

Compound: COc1cc(-c2csc3c2-n2cccc2C3=O)ccc1OCc1ccccc1
- GI50 (L1210 [1]): 24.1 µM

Compound: COc1ccc(-c2csc3c2-n2cccc2C3=O)cc1
- GI50 (CCRF-CEM): 0.0316 µM
- GI50 (NCI-H522): 0.0158 µM
- GI50 (L1210 [1]): 0.19 µM
- Activity (Homo sapiens [18]): 16
- Activity (Homo sapiens [19]): 16
- GI50 (PC-3): 0.0398 µM
- GI50 (MDA-N): 0.0126 µM
- GI50 (SW-620): 0.0251 µM
- Activity (Homo sapiens [20]): 0
- GI50 (RXF 393): 0.0631 µM
- GI50 (M14 [17]): 0.0316 µM

Compound: COc1cccc(-c2csc3c2-n2cccc2C3=O)c1
- GI50 (L1210 [1]): 5.2 µM

Compound: COc1ccc(-c2cccc3c2-n2cccc2C3=O)cc1
- GI50 (L1210 [1]): 3 µM

Compound: COc1ccc(-c2csc3c2-n2cccc2C3O)cc1 (stereo unspecified)
- GI50 (L1210 [1]): 4.9 µM

Compound: O=C1c2scc(-c3ccc(O)cc3)c2-n2cccc21
- GI50 (L1210 [1]): 30.1 µM

Reference: ChEMBL document CHEMBL1149098, “Design, synthesis, and evaluation of novel thienopyrrolizinones as antitubulin agents” (J Med Chem, 2004)
